Only a selection was taken, and hits are over-represented in it overall.
CHOP inhibitor – inhibitors of CHOP induction in ER stress response | inhibition, % at 10 µM | CHO-K1 CHOP-promoter luciferase, tunicamycin-induced, 15-18 h | 3.8% of 220,000 active;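 active = compounds that reduced the stress-induced luciferase reporter signal by more than about 70% of percent inhibition, limit read from the data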
UPR XBP1 act – activators of adaptive arm of unfolded protein response (XBP1); 0.33% of 330,000 active; activation, % at 20 µM; CHO-XBP1 luciferase reporter, IRE1-XBP1 UPR activation, luminescence; percent of tunicamycin response, DMSO as zero;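 active = versus positive control, 20 µM dose yields 30% or more activation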
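Assay system: CHO-XBP1 luciferase reporter cells; Schedule: 6 h treatment, 37 °C; Detection: glow luminescence from Steady-Glo reagent; Benchmarks: high control tunicamycin 10 µg/mL final, low control DMSO vehicle only.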
UPR CHOP act – apoptotic UPR (CHOP) activation; CHO-CHOP luciferase reporter, luminescence; percent of tunicamycin response over DMSO baseline; activation, % at 10 µM; 0.34% of 330,000 active; AID 449763;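 active = at 10 µM dose, activation of 40% or more, normalized to positive control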
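Dosing – one dose, 10 µM in 0.5% DMSO · System – CHO-CHOP cells, stable luciferase reporter of PERK-eIF2a-CHOP signalling · Input – 500 cells/well · Control set – tunicamycin 10 µg/mL final as positive, DMSO-only wells as negative · Timing – 6 h compound treatment, 37 °C · Measure – % activation vs tunicamycin · Technique – luminescence read with Steady-Glo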
Dynein transport – blocks dynein driven cargo transport along microtubules; 3617.4 mouse cells, GR-EGFP nuclear translocation imaging; test concentration mostly 20 µM; stimulated with dexamethasone, 1 µM; stronger effect = lower value; z-score, hits read low; 0.47% of 220,000 active; AID 1381;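 active = plate z-score of nuclear minus cytoplasmic receptor signal below a set negative limit, without overly bright fluorescence or cell loss, cut at about -3.5 in these data, passing the limit was not always enough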;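 note: z-score of nuclear minus cytoplasmic ring GR-EGFP intensity difference per well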
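Buffer or medium: tet-free, stripped-serum medium; Also added: dexamethasone, 1.0 µM final; Technique: high-content fluorescence imaging after fixation; Times: 48 h induction, 1 h compound, 30 min dex at 37 °C; Read-out: per-cell GR-EGFP intensity, nucleus versus surrounding cytoplasmic ring, well-averaged.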
Lmaj promast – reduces viability of Leishmania major promastigotes; inhibition, % at 10 µM; 9% of 200,000 active; resazurin fluorescence viability; in the data active = inhibition above about 50%;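 note: promastigotes grown with compound for 44 hours at 28 °C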
T cruzi inh – blocks replication of Trypanosoma cruzi; T. cruzi beta-gal in NIH3T3, luminescence, 90 h; inhibition, % (no concentration beside the values); 1.4% of 300,000 active;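 active = mean inhibition across valid replicates above about 55%, limit read from the data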;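 note: signal also drops with host cell toxicity which is not excluded here; higher percent means less beta-gal luminescence so fewer parasites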
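System: NIH/3T3 fibroblasts plus reporter T. cruzi. Medium: DMEM plus 2% FBS. Probe or stimulus: 5000 reporter trypomastigotes per well. Compound: single 50 nL compound addition per well in DMSO. Incubation: co-culture of at least 90 h after 3 h attachment. Detection: GalScreen β-gal luminescence, detergent lysis, 60 min. Evaluation: parasite load inhibition, %.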
Of the large screens only hits and unclear results are named; the others gave an inactive call.

N#CC(c1ccc(F)cc1)c1ccc(C(=O)c2ccc(F)cc2)cc1 (configuration not stated)	none
CCOC(=O)c1nnn(-c2nc(N3CCCC3)nc(N3CCCC3)n2)c1-c1ccccc1	CHOP inhibitor 89
Cc1nc(N)nc(N)c1CCCc1ccc(Cl)c(Cl)c1	T cruzi inh 62 (no result: CHOP inhibitor, Dynein transport, Lmaj promast)
COc1ccc(Cl)cc1NC(=O)c1nnn(CC(=O)Nc2ccc3c(c2)OCO3)c1N	none (no result: CHOP inhibitor, Dynein transport, Lmaj promast)
Cc1ccc2cc(C#N)c(NCCNC(=S)NCCCN(C)C)nc2c1C	Lmaj promast 100.5
COc1cccc(C(=O)N2CCN(C(=O)COc3ccc4ccccc4c3)CC2)c1	none (no result: CHOP inhibitor, Dynein transport, Lmaj promast)
CCCCCCCC[n+]1c(C)n(-c2ccccc2)c2ccc(NC(C)=O)cc21	Lmaj promast 99, T cruzi inh 65
Cc1ccccc1OCc1nc2ccccc2c(=O)n1/N=C/c1c[nH]c2ccccc12	CHOP inhibitor 88
CCC(=O)/C=C1/Sc2ccc(OC)cc2N1CCO	none
COc1ccc(S(=O)(=O)N(C)C2(C)CCS(=O)(=O)C2)cc1OC (configuration not stated)	none (no result: CHOP inhibitor, Dynein transport, Lmaj promast)
C=CCOc1cccc(/C=C2\C(=O)N(Cc3ccc(C)cc3)C(C)=C2C(=O)OC)c1	Lmaj promast 92
COc1ccc(NC(=O)Cn2nnc(C(=O)NCc3ccccc3OC)c2N)cc1Cl	CHOP inhibitor 72
O=C(CSc1nnc(C2CC2)n1Cc1ccccc1)N1CCNC1=O	none (no result: CHOP inhibitor, Dynein transport, Lmaj promast, T cruzi inh)
N#Cc1c(N)nc2c(c1N)CC(CCl)O2 (configuration not stated)	Lmaj promast 57
CSc1nsc(/C=C/Nc2ccc(C)c(C)c2)c1C#N	CHOP inhibitor 87.0
CC(C)NS(=O)(=O)c1ccc(OCC(=O)N2CCCC2)cc1	none
CN(Cc1ccc(Cl)cc1Cl)C(=O)c1cccc(S(=O)(=O)N2CCN(c3ccccc3)CC2)c1	T cruzi inh 60 (no result: CHOP inhibitor, Dynein transport, Lmaj promast)
Cc1ccc(N2CCN(C(=S)Nc3ccc(Cl)cc3)CC2)cc1	none (no result: CHOP inhibitor, Dynein transport, Lmaj promast)
CCOC(=O)c1sc(NC(=O)c2cc3ccccc3o2)nc1C	none
Cc1ccc(C)c(NC(=S)NC2CC3CCCC(C2)N3CC(C)C)c1 (configuration not stated)	Lmaj promast 65
S=C(Nc1ccc(Cl)cc1)N1CCN(C2CCCCC2)CC1	Lmaj promast 81
Cc1cc(C)c2nc(SC(C)C(=O)NCC(=O)Nc3ccc(F)c(F)c3F)cc(C)c2c1 (configuration not stated)	CHOP inhibitor 91.5
Cc1ccc2cc(CN(CCN(C)C)C(=O)Nc3ccc(Cl)cc3)c(=O)[nH]c2c1	none
Cc1cccc(C)c1NC(=O)CNC(=O)c1cn(-c2ccccc2)nc1-c1ccccc1	none (no result: CHOP inhibitor, Dynein transport, Lmaj promast)
O=C(NNC(=O)c1c(O)c2ccccc2[nH]c1=O)c1ccccc1	none (no result: CHOP inhibitor, Dynein transport, Lmaj promast)
O=C(CCCc1c[nH]c2ccccc12)N[C@@H](Cc1c[nH]c2ccccc12)C(=O)O	none (no result: CHOP inhibitor, Dynein transport, Lmaj promast)
N#CC(C(=O)Nc1ccc(Cl)c(Cl)c1)=C1Nc2ccccc2N1	CHOP inhibitor 73
CCOc1cc(/C=C2/SC(=S)N(C)C2=O)ccc1Oc1ccc([N+](=O)[O-])cc1[N+](=O)[O-]	Lmaj promast 63
CN1CCN(CCCNC(=O)c2ccc(/C=C3\Sc4ccccc4N(Cc4ccccc4F)C3=O)cc2)CC1	Lmaj promast 100, T cruzi inh 69 (no result: UPR XBP1 act, UPR CHOP act)
O=C(Cc1ccccc1)Nc1ccccc1C(=O)NCC1CCCO1 (configuration not stated)	none (no result: CHOP inhibitor, Dynein transport, Lmaj promast)
O=C(NC(NC(=S)Nc1ccc(Cl)cc1Cl)C(Cl)(Cl)Cl)c1cccc([N+](=O)[O-])c1 (configuration not stated)	Lmaj promast 100, T cruzi inh 74
O=C(Nc1cccc(S(=O)(=O)N2CCOCC2)c1)c1cc([N+](=O)[O-])ccc1N1CCOCC1	none (no result: CHOP inhibitor, Dynein transport, Lmaj promast)
COCCNC(=O)CNC(=S)N(Cc1ccccc1)Cc1cccnc1	none
CCN(CC)CCNC(=S)Nc1ccc2nc(N3CCCC3)cc(C)c2c1	Lmaj promast 86.1
CCN(CC)S(=O)(=O)c1cc([N+](=O)[O-])ccc1N=Nc1c(O)[nH]c2ccccc12	CHOP inhibitor 75 (no result: UPR XBP1 act, UPR CHOP act)
COc1cc(OC)c(-c2c3cc(O)c(=O)cc-3oc3cc(O)c(O)cc23)cc1OC	none (no result: T cruzi inh)
CC(=O)N1CCN(c2ccc(OC[C@H]3CO[C@](Cn4ccnc4)(c4ccc(Cl)cc4Cl)O3)cc2)CC1	Lmaj promast 89
Cc1ccc(/C=C2\Sc3ccccc3C2=O)s1	CHOP inhibitor 70
O=C(Nc1ccc2nc3n(c(=O)c2c1)CCCCC3)C(=O)N1CCN(c2ccc(F)cc2)CC1	none (no result: CHOP inhibitor, Dynein transport, Lmaj promast)
Cc1nn2c(NCc3ccccn3)cc(C(C)(C)C)nc2c1-c1ccccc1	T cruzi inh 57 (no result: Lmaj promast)
O=C(COC(=O)c1cncc(Br)c1)NCc1cccs1	none (no result: CHOP inhibitor, Dynein transport, Lmaj promast, T cruzi inh)
CCOC(=O)COc1ccc(Br)cc1/C=C1\SC(N)=NC1=O	none (no result: CHOP inhibitor, Dynein transport, Lmaj promast)
O=C(N/N=C/c1ccc(OC(F)F)cc1OC(F)F)NC1CCCCC1	CHOP inhibitor 91
O=[N+]([O-])c1ccn(-c2nc(-c3cccs3)cc(C(F)(F)F)n2)n1	none
CCC(Oc1ccccc1)C(=O)Nc1ccc(-c2nnc(-c3ccco3)o2)cc1 (configuration not stated)	Lmaj promast 94
Cc1ccccc1-n1nc(C(=O)c2cccs2)cc(-c2nc3ccccc3[nH]2)c1=N	Lmaj promast 98, T cruzi inh inconclusive
CC(C)Oc1ccc(C(=O)Nc2ccc(S(=O)(=O)N3CCN(C)CC3)cc2)cc1	none (no result: CHOP inhibitor, Dynein transport, Lmaj promast)
Cc1ccccc1CNC(=O)CCn1nc(C)c2c(C)n(-c3ccccc3)nc2c1=O	none (no result: CHOP inhibitor, Dynein transport, Lmaj promast)
COc1ccc(-c2[nH]c(-c3ccc(C(=O)O)cc3)nc2-c2ccccc2)cc1	none
CCOC(=O)c1ccc2ncc(C(=O)OCC)c(Nc3ccc(N4CCOCC4)cc3)c2c1	Lmaj promast 74
Cc1oc(-c2cccs2)nc1CN1CCN(CCC(C)C)C(CCO)C1 (configuration not stated)	Lmaj promast 84
Cn1cc(S(=O)(=O)N2CCCC2)cc1C(=O)NCCc1ccccc1	none (no result: CHOP inhibitor, Dynein transport, Lmaj promast)
CC1CCN(CCCCOc2ccccc2-c2ccccc2)CC1	Lmaj promast 99.1
CN(C)S(=O)(=O)c1ccc(C(=O)NNc2nc(-c3ccccc3)c3cc(Br)ccc3n2)cc1	Lmaj promast 71
O=C(CSCc1ccc(Cl)cc1)N/N=C/c1c(Cl)cccc1Cl	CHOP inhibitor 92 (no result: UPR XBP1 act, UPR CHOP act)
Cc1ccc2nc(-c3cccc(NC(=O)c4ccco4)c3)[nH]c2c1	none
Cc1ccc(S(=O)(=O)C2C(=O)N(C)C3(C)CC2c2ccccc2O3)cc1C (configuration not stated)	none
CC1=C(C(=O)OC2CCCC2)C(c2ccc(C)o2)C2=C(CC(c3cccs3)CC2=O)N1 (configuration not stated)	Lmaj promast 83
CCCSc1nc(C)c2cc(C)cc(C)c2n1	none
CC/C=C(\NC(C)=O)c1ccccc1	none (no result: CHOP inhibitor, Dynein transport, Lmaj promast, T cruzi inh)

Bioassay records: PubChem BioAssay, several laboratories
